# Screening results (PubChem BioAssay)
# PMI act hi M6P: increases human PMI activity with near-saturating mannose 6-phosphate. activation factor at 20 µM. 190,000 tested, 0.34% active. coupled PMI enzyme assay, resazurin fluorescence, 20 min; stronger effect = higher value; 1 = untreated enzyme, 0 = substrate-free blank. P34949. AID 1216;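 active = activation factor of 2 or more at 20 µM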
# Target sequence (P34949 whole entry, looked up): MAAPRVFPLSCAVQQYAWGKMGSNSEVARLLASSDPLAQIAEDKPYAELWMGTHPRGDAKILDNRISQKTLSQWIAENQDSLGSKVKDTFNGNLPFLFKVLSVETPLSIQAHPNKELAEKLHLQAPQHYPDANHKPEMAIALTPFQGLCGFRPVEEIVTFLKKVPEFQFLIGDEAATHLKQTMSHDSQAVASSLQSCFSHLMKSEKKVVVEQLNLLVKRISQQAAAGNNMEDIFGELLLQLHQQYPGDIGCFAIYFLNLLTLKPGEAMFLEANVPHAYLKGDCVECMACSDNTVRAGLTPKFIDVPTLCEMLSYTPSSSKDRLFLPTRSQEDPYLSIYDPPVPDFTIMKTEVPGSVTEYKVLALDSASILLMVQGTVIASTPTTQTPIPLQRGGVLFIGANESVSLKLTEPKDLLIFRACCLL
#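 Test system – human PMI in coupled enzyme assay · Timing – 20 min incubation at room temperature · Detection – Diaphorase-driven resazurin-to-resorufin fluorescence, excitation 544, emission 590 nm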
# HCT116 PTEN-null: growth suppressors of cells with PTEN tumor suppressor deletion | HCT116 PTEN-null viability, CellTiter-Glo, 60 h; stronger effect = lower value | viability, % at 10 µM | 140,000 tested, 1.2% active | AID 827;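 active = viability at or below a set limit, 4 SD under the median of all tested compounds, cut at about 3.7% in these data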;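 note: PTEN knockout HCT116 line with beta catenin targeted HCT116 as companion control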
# PMI activator: activators of human phosphomannose isomerase | purified human PMI, coupled resazurin fluorescence, 20 min; stronger effect = higher value; 1 = vehicle control, 0 substrate-free wells | AID 1214 | P34949 | 190,000 tested, 0.005% active | activation factor at 20 µM;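 active = activation factor of 2 or more at 20 µM, relative to plate controls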
# L major viab: Leishmania major promastigote growth inhibition. Leishmania major promastigotes, resazurin fluorescence viability. inhibition, % at 10 µM. 200,000 tested, 9% active; in the data active = inhibition above about 50%;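 note: promastigotes grown with compound for 44 hours at 28 °C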
# bCat KO growth: beta-catenin-lacking colon tumor cell growth suppression; HCT116 beta-catenin knockout viability, CellTiter-Glo, 60 h; stronger effect = lower value; viability, % at 10 µM; 140,000 tested, 1.5% active;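 active = viability at or under a set limit, the compound median less 4 SD, cut at about 6% in these data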;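 note: 0% = Hyamine 1622 control at 20 µM and 100% = untreated cell control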
# L major 1uM: L. major promastigote growth inhibition, 1 uM repeat; 1,100 tested, 13% active; AID 1258; resazurin fluorescence, 48 h; inhibition, % at 1 µM; shares compounds with L major viab;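 active = inhibition above about 50% in both repeat tests, limit read from the data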
# Numbers without * were called inactive; · = not tested or not shown. Compounds with a hit are over-represented: about 9.6% of the library has one in this group of screens.
SMILES,PMI act hi M6P,HCT116 PTEN-null,PMI activator,L major viab,bCat KO growth,L major 1uM
COc1ccc(CNC(=O)CSc2n[nH]c(C)c2[N+](=O)[O-])cc1,1.1,96.1,1,29.0,92.6,·
O=C(c1ccccc1Oc1ccc(C(F)(F)F)cc1[N+](=O)[O-])N1CCOCC1,0.9,98.5,0.9,-0.5,95.5,·
COc1ccc(-c2nn3c(-c4ccncc4)nnc3s2)cc1OC,·,·,·,0.2,·,·
Cc1ccc(-c2cc(C(F)F)n3ncc(C(=O)N4CCCCC4c4cccnc4)c3n2)cc1 (stereo not given),0.9,·,0.9,95.2*,·,14.6
Cc1ccc(NC(=S)c2nc3ccccc3[nH]2)cc1,1,20.8,0.9,70.5*,34.2,-4.4
O=C(CCCc1c[nH]c2ccccc12)N1CCOCC1,1.1,90.1,1,0.8,94.8,·
CC(C)(C)c1nn(-c2ccccc2)c2nc(Cl)c(C=O)cc12,1,83.7,1,96.3*,96.4,7.0
Cc1cc2nc(-c3ccc(SCC(=O)N4CCN(C(=O)c5ccco5)CC4)nc3)[nH]c2cc1C,1,10.0,1,16.7,12.2,·
Clc1ccc2[nH]c3c(c2c1)CCc1cn[nH]c1-3,0.9,72.3,0.9,54.4*,71.2,-8.6
CCOc1ccc(NC(=O)CCCn2c(=S)[nH]c3ccsc3c2=O)cc1,1,·,1,-2.9,·,·
O=c1c(Cl)nc2cc(Cl)ccc2n1CCNc1ncc(C(F)(F)F)cc1Cl,1,1.2*,1,100.7*,1.4*,100.9*
Cn1ccnc1SCc1cn2cc(Br)ccc2n1,1,103.9,1,82.5*,95.7,-0.8
COc1ccccc1CNC(=S)NCCc1ccccc1,1,83.5,1,-0.6,86.1,·
CCc1ccc2oc(-c3ccc(OC)cc3)cc(=Nc3c(C)n(C)n(-c4ccccc4)c3=O)c2c1,1.4,·,1.3,90.3*,·,1.0
CC(=O)c1ccc(NC(=S)N2CCCCCC2)cc1,1,·,1.1,-1.9,·,·
Cc1ccc(C[n+]2cccc(-c3ccccc3)c2)c(C)c1,1,45.8,1,91.4*,37.0,3.1
Cc1cccc(N2C(=O)CC(N3CCN(Cc4ccc5c(c4)OCO5)CC3)C2=O)c1 (stereo not given),0.9,97.6,0.9,-2.6,99.3,·
CCOC(=O)C1CCCN(c2ccc(NC(=O)c3snc4c(=O)[nH]cnc34)cc2)C1 (stereo not given),1.1,82.6,1,76.3*,92.6,14.4
c1cncc(-c2nnc(-c3cccnc3)nn2)c1,0.4,1.6*,0.5,96.6*,1.7*,-22.4
Oc1cc2c(cc1CN1CCN(c3cccc(C(F)(F)F)c3)CC1)CCC2,1,60.2,0.9,4.5,70.3,·
CNc1nc(C)c(C(=O)OCc2ccccc2)s1,0.9,102.5,0.9,-0.7,100.1,·
Cc1onc(-c2c(Cl)cccc2Cl)c1C(=O)N1CCCc2ccccc21,1.1,23.1,1,92.2*,26.6,-19.6
Cc1cccc(N=C2NC(=O)c3cc([N+](=O)[O-])ccc32)c1,1,·,1,8.1,·,·
O=[N+]([O-])c1ccc(N2CCN(C(=S)NCc3ccc(Cl)cc3)CC2)cc1,0.9,·,1,67.9*,·,-12.4
COc1ccccc1NC(=O)Cn1nc(-c2ccc(Cl)cc2)c2ccccc2c1=O,1.1,14.4,1,67.8*,9.3,10.2
SMILES,PMI act hi M6P,HCT116 PTEN-null,PMI activator,L major viab,bCat KO growth,L major 1uM
CN(C)CCNc1c2c(c(C#N)c3nc4ccccc4n13)CCCC2,0.8,24.3,1,53.7*,8.5,-16.0
Cc1ccc(-c2cc(-c3ccc(F)cc3)c(C#N)c(N)n2)o1,1.5,87.2,1.2,60.2*,93.6,-15.1
CCc1ccc(C2c3[nH]c4ccccc4c3CCN2C(=O)CN2CCN(CC)CC2)cc1 (stereo not given),1,·,0.9,74.9*,·,-10.4
CCOc1ccc(C(=O)/C=C/c2cc(OC)c(OC)c(OC)c2)cc1,1,·,1,27.3,·,·
CN(NS(=O)(=O)c1ccc(Cl)cc1)c1nc(C(F)(F)F)nc2ccccc12,1,·,1.1,3.2,·,·
Cc1cc(-c2ccccc2)n(-c2ccc(C(=O)N3CCN(c4ncccn4)CC3)cc2)n1,0.9,80.8,0.9,31.8,90.5,·
CC(Cc1ccccc1)C(=O)N(C)Cc1cccnc1 (stereo not given),1,101.7,1.1,11.6,90.3,·
CCN(CC)CCOC(c1ccccc1)c1ccc(C)cc1 (stereo not given),1.1,84.7,1.1,96.5*,83.9,73.8*
COc1ccc(C(=O)/C=C/c2cn(CN3CCN(C)CC3)c3ccccc23)cc1,0.9,33.2,0.9,93.4*,13.8,-4.7
Cc1ccc(C(CCN)c2ccco2)cc1 (stereo not given),0.9,95.5,0.9,97.7*,117.8,-8.7
Cc1ccc(C23CC4CC(CC(CN)(C4)C2)C3)cc1,1,·,1,100.1*,·,13.2
COc1cccc(/C(O)=C2/C(=O)C(=O)N(CCN3CCOCC3)C2c2cccs2)c1 (stereo not given),1.5,88.5,1.2,-5.4,102.3,·
CC(C)(C)OC(=O)NC(CO)c1cn([C@@H](Cc2cc3ccccc3[nH]2)C(=O)N2CCN(C(=O)OC(C)(C)C)CC2)nn1 (stereo not given in full),1.1,·,1,-4.7,·,·
COc1ccc(/C=C/C(=O)c2cc(F)ccc2OC(=O)c2ccccc2OC)cc1OC,0.9,·,0.9,47.8,·,·
C=CCn1c(SCc2c(F)cccc2Cl)nnc1-c1ccco1,0.9,79.7,1.1,3.5,78.8,·
CCOC(=O)c1nc2cc3n(c(C)c-2c1C)C(C)C(CC)=C3C (stereo not given),·,·,·,99.1*,·,29.2
COc1ccc(C2C(=O)N(C3CCCCC3)CC(=O)N2Cc2ccc3c(c2)OCO3)cc1 (stereo not given),1,61.6,1.1,91.1*,68.1,-14.4
CC(=O)Nc1ccc(C(=O)N/N=C/c2ccccc2OC(=O)c2ccc(Cl)cc2)cc1,0.9,16.3,0.9,1.8,10.9,·
Cc1cc(C)c(NC(=S)NCC2CCN(C(C)c3ccccc3)C2)c(C)c1 (stereo not given),1,·,1,29.5,·,·
Cc1ccc(C(=O)NCC(=O)N/N=C/c2cccs2)cc1C,0.9,·,1,-1.2,·,·
CCC(CO)NCC(O)COCc1ccc2c(c1)OCO2 (stereo not given),1.1,·,1.1,-5.2,·,·
Clc1ccc(CN2C3=NCCCN3c3ccccc32)cc1,1,63.3,1,100.2*,73.7,-10.2
CCC(NC(=O)Nc1nnc(C(F)(F)F)s1)(C(F)(F)F)C(F)(F)F,1,2.5*,1.1,100.5*,2.1*,-6.8
O=C/C(=C\Nc1ccccn1)c1nc2cc(Cl)ccc2o1,0.8,81.0,1.1,71.8*,84.9,-1.1
Nc1ncc(-c2nnnn2-c2ccc(Cl)cc2)c(-c2ccc(Cl)cc2)n1,0.9,13.1,0.9,0.9,16.6,·
CCC(C)(C)NC(=O)C(c1cccnc1)N(C(=O)c1csnn1)c1ccc(C)cc1 (stereo not given),1,·,1.1,-5.2,·,·
O=C(c1ccco1)N1CCN(C(=O)C2CCN(S(=O)(=O)Cc3ccccc3)CC2)CC1,0.9,109.0,1,-3.2,91.2,·
CN(C)S(=O)(=O)c1ccc(C(=O)NCCN2C(=O)S/C(=C\c3cccnc3)C2=O)cc1,0.9,·,0.8,11.7,·,·
